Test results taken from ChEMBL document CHEMBL1177643, “Synthesis, DNA-binding ability and anticancer activity of benzothiazole/benzoxazole-pyrrolo[2,1-c][1,4]benzodiazepine conjugates” (Bioorg Med Chem, 2010).

Key:
Calf thymus DNA = experiment: Binding affinity to calf thymus duplex-form DNA assessed as melting temperature at 1:5 compound/DNA ratio after 18 hrs; format: nucleic-acid assay; conditions: Bos taurus
CCRF-CEM = experiment: Growth inhibition of human CCRF-CEM cells after 48 hrs by sulforhodamine B assay; format: functional
In short: (§1)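 Dose–response in each cell line over at least five concentrations at 10-fold dilutions, with 48 h continuous exposure and sulforhodamine B read-out.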

HL-60 = experiment: Growth inhibition of human HL-60(TB) cells after 48 hrs by sulforhodamine B assay; format: functional; conditions: HL-60, 48 h
In short: (§2)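 Panel of 60 human cancer cell lines; for each compound, dose–response curves per cell line measured at a minimum of five concentrations at 10-fold dilutions. Cells exposed continuously to drug for 48 h, and growth was read out by sulforhodamine B staining.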

K562 = experiment: Growth inhibition of human K562 cells after 48 hrs by sulforhodamine B assay; format: functional; conditions: K562, 48 h; in short: as §2
MOLT-4 = experiment: Growth inhibition of human MOLT4 cells after 48 hrs by sulforhodamine B assay; format: functional; conditions: MOLT-4, 48 h; in short: as §2
[1] = Growth inhibition of human […] cells after 48 hrs by sulforhodamine B assay; format: functional; in short: as §2
SR = experiment: Growth inhibition of human SR cells after 48 hrs by sulforhodamine B assay; format: functional; in short: as §2
A549 = experiment: Growth inhibition of human A549 cells after 48 hrs by sulforhodamine B assay; format: functional; conditions: A549, 48 h; in short: as §1
EKVX = experiment: Growth inhibition of human EKVX cells after 48 hrs by sulforhodamine B assay; format: functional; in short: as §1
HOP-62 = experiment: Growth inhibition of human HOP62 cells after 48 hrs by sulforhodamine B assay; format: functional; conditions: HOP-62, 48 h; in short: as §2
HOP-92 = experiment: Growth inhibition of human HOP92 cells after 48 hrs by sulforhodamine B assay; format: functional; conditions: HOP-92, 48 h; in short: as §2
NCI-H226 = experiment: Growth inhibition of human NCI-H226 cells after 48 hrs by sulforhodamine B assay; format: functional; conditions: NCI-H226, 48 h; in short: as §2
NCI-H23 = experiment: Growth inhibition of human NCI-H23 cells after 48 hrs by sulforhodamine B assay; format: functional; conditions: NCI-H23, 48 h; in short: as §2
NCI-H322M = experiment: Growth inhibition of human NCI-H322M cells after 48 hrs by sulforhodamine B assay; format: functional; in short: as §2
NCI-H460 = experiment: Growth inhibition of human NCI-H460 cells after 48 hrs by sulforhodamine B assay; format: functional; conditions: NCI-H460, 48 h; in short: as §2
NCI-H522 = experiment: Growth inhibition of human NCI-H522 cells after 48 hrs by sulforhodamine B assay; format: functional; conditions: NCI-H522, 48 h; in short: as §2
COLO 205 = experiment: Growth inhibition of human COLO205 cells after 48 hrs by sulforhodamine B assay; format: functional; conditions: COLO 205, 48 h; in short: as §1
HCC 2998 = experiment: Growth inhibition of human HCC2998 cells after 48 hrs by sulforhodamine B assay; format: functional; conditions: HCC 2998, 48 h; in short: as §2
HCT-116 = experiment: Growth inhibition of human HCT116 cells after 48 hrs by sulforhodamine B assay; format: functional; conditions: HCT-116, 48 h; in short: as §2
HCT-15 = experiment: Growth inhibition of human HCT15 cells after 48 hrs by sulforhodamine B assay; format: functional; conditions: HCT-15, 48 h; in short: as §2
HT-29 = experiment: Growth inhibition of human HT-29 cells after 48 hrs by sulforhodamine B assay; format: functional; conditions: HT-29, 48 h; in short: as §2
KM12 = experiment: Growth inhibition of human KM12 cells after 48 hrs by sulforhodamine B assay; format: functional; conditions: KM12, 48 h; in short: as §2
SW-620 = experiment: Growth inhibition of human SW620 cells after 48 hrs by sulforhodamine B assay; format: functional; conditions: SW-620, 48 h; in short: as §2
SF-268 = experiment: Growth inhibition of human SF268 cells after 48 hrs by sulforhodamine B assay; format: functional; conditions: SF-268, 48 h; in short: as §2
SF-295 = experiment: Growth inhibition of human SF295 cells after 48 hrs by sulforhodamine B assay; format: functional; conditions: SF-295, 48 h; in short: as §2
SF-539 = experiment: Growth inhibition of human SF539 cells after 48 hrs by sulforhodamine B assay; format: functional; conditions: SF-539, 48 h; in short: as §2
SNB-19 = experiment: Growth inhibition of human SNB19 cells after 48 hrs by sulforhodamine B assay; format: functional; conditions: SNB-19, 48 h; in short: as §2
SNB-75 = experiment: Growth inhibition of human SNB75 cells after 48 hrs by sulforhodamine B assay; format: functional; conditions: SNB-75, 48 h; in short: as §2
U-251 = experiment: Growth inhibition of human U251 cells after 48 hrs by sulforhodamine B assay; format: functional; conditions: U-251, 48 h; in short: as §2
LOX IMVI = experiment: Growth inhibition of human LOXIMVI cells after 48 hrs by sulforhodamine B assay; format: functional; in short: as §2
Malme-3M = experiment: Growth inhibition of human MALME-3M cells after 48 hrs by sulforhodamine B assay; format: functional; in short: as §2
M14 = experiment: Growth inhibition of human M14 cells after 48 hrs by sulforhodamine B assay; format: functional; conditions: M14, 48 h; in short: as §2
SK-MEL-2 = experiment: Growth inhibition of human SK-MEL-2 cells after 48 hrs by sulforhodamine B assay; format: functional; conditions: SK-MEL-2, 48 h; in short: as §2
SK-MEL-28 = experiment: Growth inhibition of human SK-MEL-28 cells after 48 hrs by sulforhodamine B assay; format: functional; conditions: SK-MEL-28, 48 h; in short: as §2
SK-MEL-5 = experiment: Growth inhibition of human SK-MEL-5 cells after 48 hrs by sulforhodamine B assay; format: functional; conditions: SK-MEL-5, 48 h; in short: as §2
UACC-257 = experiment: Growth inhibition of human UACC257 cells after 48 hrs by sulforhodamine B assay; format: functional; conditions: UACC-257, 48 h; in short: as §2
UACC-62 = experiment: Growth inhibition of human UACC62 cells after 48 hrs by sulforhodamine B assay; format: functional; conditions: UACC-62, 48 h; in short: as §2
IGROV-1 = experiment: Growth inhibition of human IGROV1 cells after 48 hrs by sulforhodamine B assay; format: functional; conditions: IGROV-1, 48 h; in short: as §2
OVCAR-3 = experiment: Growth inhibition of human OVCAR-3 cells after 48 hrs by sulforhodamine B assay; format: functional; conditions: OVCAR-3, 48 h; in short: as §2
OVCAR-4 = experiment: Growth inhibition of human OVCAR4 cells after 48 hrs by sulforhodamine B assay; format: functional; conditions: OVCAR-4, 48 h; in short: as §2
OVCAR-5 = experiment: Growth inhibition of human OVCAR5 cells after 48 hrs by sulforhodamine B assay; format: functional; conditions: OVCAR-5, 48 h; in short: as §2
OVCAR-8 = experiment: Growth inhibition of human OVCAR8 cells after 48 hrs by sulforhodamine B assay; format: functional; conditions: OVCAR-8, 48 h; in short: as §2
SK-OV-3 = experiment: Growth inhibition of human SKOV3 cells after 48 hrs by sulforhodamine B assay; format: functional; conditions: SK-OV-3, 48 h; in short: as §2
786-0 = experiment: Growth inhibition of human 786-0 cells after 48 hrs by sulforhodamine B assay; format: functional; conditions: 786-0, 48 h; in short: as §1
A498 = experiment: Growth inhibition of human A498 cells after 48 hrs by sulforhodamine B assay; format: functional; conditions: A498, 48 h; in short: as §1
ACHN = experiment: Growth inhibition of human ACHN cells after 48 hrs by sulforhodamine B assay; format: functional; in short: as §1
CAKI-1 = experiment: Growth inhibition of human Caki1 cells after 48 hrs by sulforhodamine B assay; format: functional; conditions: CAKI-1, 48 h; in short: as §1
RXF 393 = experiment: Growth inhibition of human RXF393 cells after 48 hrs by sulforhodamine B assay; format: functional; conditions: RXF 393, 48 h; in short: as §2
SN12C = experiment: Growth inhibition of human SN12C cells after 48 hrs by sulforhodamine B assay; format: functional; in short: as §2
TK-10 = experiment: Growth inhibition of human TK10 cells after 48 hrs by sulforhodamine B assay; format: functional; conditions: TK-10, 48 h; in short: as §2
UO-31 = experiment: Growth inhibition of human UO31 cells after 48 hrs by sulforhodamine B assay; format: functional; conditions: UO-31, 48 h; in short: as §2
PC-3 = experiment: Growth inhibition of human PC3 cells after 48 hrs by sulforhodamine B assay; format: functional; conditions: PC-3, 48 h; in short: as §2
DU-145 = experiment: Growth inhibition of human DU145 cells after 48 hrs by sulforhodamine B assay; format: functional; conditions: DU-145, 48 h; in short: as §1
MCF7 = experiment: Growth inhibition of human MCF7 cells after 48 hrs by sulforhodamine B assay; format: functional; conditions: MCF7, 48 h; in short: as §2
NCI/ADR-RES = experiment: Growth inhibition of human NCI/ADR-RES cells after 48 hrs by sulforhodamine B assay; format: functional; in short: as §2
MDA-MB-231 = experiment: Growth inhibition of human MDA-MB-231 cells after 48 hrs by sulforhodamine B assay; format: functional; conditions: MDA-MB-231, 48 h; in short: as §2
Hs-578T = experiment: Growth inhibition of human Hs 578T cells after 48 hrs by sulforhodamine B assay; format: functional; in short: as §2
MDA-MB-435 = experiment: Growth inhibition of human MDA-MB-435 cells after 48 hrs by sulforhodamine B assay; format: functional; conditions: MDA-MB-435, 48 h; in short: as §2
BT-549 = experiment: Growth inhibition of human BT549 cells after 48 hrs by sulforhodamine B assay; format: functional; conditions: BT-549, 48 h; in short: as §1
T47D = experiment: Growth inhibition of human T47D cells after 48 hrs by sulforhodamine B assay; format: functional; in short: as §2

**Q.** With `COc1cc(-c2nc3ccccc3o2)ccc1OCCCCCOc1cc2c(cc1OC)C(=O)N1CCC[C@H]1C=N2` as the compound, how does the ΔTm (Calf thymus DNA) read?
**A.** 4.2 °C

**Q.** Which results are given for `COc1cc2c(cc1OCCCCOc1ccc(-c3nc4ccccc4s3)cc1)N=C[C@@H]1CCCN1C2=O`?
**A.** ΔTm (Calf thymus DNA): 0.5 °C; GI50 (CCRF-CEM): 282 nM; GI50 (HL-60): 380 nM; GI50 (K562): 355 nM; GI50 (MOLT-4): 234 nM; GI50 [1]: 214 nM; GI50 (SR): 21.9 nM; GI50 (A549): 2630 nM; GI50 (EKVX): 1260 nM; GI50 (HOP-62): 407 nM; GI50 (HOP-92): 178 nM; GI50 (NCI-H226): 1450 nM; GI50 (NCI-H23): 741 nM; GI50 (NCI-H322M): 2190 nM; GI50 (NCI-H460): 407 nM; GI50 (NCI-H522): 324 nM; GI50 (COLO 205): 339 nM; GI50 (HCC 2998): 363 nM; GI50 (HCT-116): 295 nM; GI50 (HCT-15): 646 nM; GI50 (HT-29): 380 nM; GI50 (KM12): 550 nM; GI50 (SW-620): 427 nM; GI50 (SF-268): 661 nM; GI50 (SF-295): 676 nM; GI50 (SF-539): 347 nM; GI50 (SNB-19): 1510 nM; GI50 (SNB-75): 1070 nM; GI50 (U-251): 229 nM; GI50 (LOX IMVI): 407 nM; GI50 (Malme-3M): 1260 nM; GI50 (M14): 537 nM; GI50 (SK-MEL-2): 389 nM; GI50 (SK-MEL-28): 2140 nM; GI50 (SK-MEL-5): 347 nM; GI50 (UACC-257): 2190 nM; GI50 (UACC-62): 794 nM; GI50 (IGROV-1): 2400 nM; GI50 (OVCAR-3): 380 nM; GI50 (OVCAR-4): 1150 nM; GI50 (OVCAR-5): 331 nM; GI50 (OVCAR-8): 759 nM; GI50 (SK-OV-3): 1230 nM; GI50 (786-0): 214 nM; GI50 (A498): 2040 nM; GI50 (ACHN): 363 nM; GI50 (CAKI-1): 355 nM; GI50 (RXF 393): 191 nM; GI50 (SN12C): 631 nM; GI50 (TK-10): 479 nM; GI50 (UO-31): 661 nM; GI50 (PC-3): 295 nM; GI50 (DU-145): 269 nM; GI50 (MCF7): 324 nM; GI50 (NCI/ADR-RES): 1150 nM; GI50 (MDA-MB-231): 269 nM; GI50 (Hs-578T): 501 nM; GI50 (MDA-MB-435): 447 nM; GI50 (BT-549): 182 nM; GI50 (T47D): 219 nM
